# Results gathered from unrelated publications.
# Lines come from different studies, so protocols differ.
# Grm8: Metabotropic glutamate receptor 8 (Grm8, Rattus norvegicus, UniProt P70579)
# CHRM1: Muscarinic acetylcholine receptor M1 (CHRM1, Homo sapiens, UniProt P11229)
# Melanocortin receptor 3: Melanocortin receptor 3 (Mus musculus, UniProt P33033)
# TLR7: Toll-like receptor 7 (TLR7, Homo sapiens, UniProt Q9NYK1)
Structure (SMILES),target,effect on,mode,notes,EC50 [µM]
CC[C@@H]1SC2(CCN(C)CC2)NC1=O,"Muscarinic acetylcholine receptor M4 (Rattus norvegicus, UniProt P08485)",calcium signal,agonist,,> 50
N[C@@H](CCC(=O)O)C(=O)O,Grm8,ion flux,agonist,,6.3
CCn1c(-c2nc3cc(C(=O)N4CCC[C@@H](N)C4)cc(OC)c3n2C)cc2cccnc21,CHRM1,calcium signal,agonist,,7.94
COC(=O)c1ccc(-n2c(C)cc(C(=O)CSc3ccc(NC(C)=O)cc3)c2C)cc1,Grm8,calcium signal,positive allosteric modulator,,0.851
CCn1c(-c2nc3ccc(C(=O)N4CCCC(N)C4)cc3n2C)cc2ccccc21 (centres unmarked),CHRM1,calcium signal,agonist,,15.8
CSCC[C@H](NC(=O)[C@@H](NC(=O)[C@@H](N)Cc1ccc(O)cc1)C(C)C)C(=O)NCC(=O)N[C@@H](Cc1c[nH]cn1)C(=O)N[C@@H](Cc1ccccc1)C(=O)N[C@@H](CCCNC(=N)N)C(=O)N[C@@H](Cc1c[nH]c2ccccc12)C(=O)O,Melanocortin receptor 3,reporter gene,agonist,,2.8
CCNC(=O)C1OC(n2cnc3c(N)nc(NN=CC4CCC=CO4)nc32)C(O)C1O (centres unmarked),"Adenosine receptor A2b (ADORA2B, Homo sapiens, UniProt P29275)",GTPγS binding,agonist,cell membranes,31
C[C@]12CCC3=C4CCC(=O)C=C4CC[C@H]3[C@@H]1CC[C@@]2(O)CC#N,"Progesterone receptor (PGR, Homo sapiens, UniProt P06401)",reporter gene,agonist,,0.0036
CSCC[C@H](N)C(=O)NCC(=O)N[C@@H](Cc1c[nH]cn1)C(=O)N[C@@H](Cc1ccccc1)C(=O)N[C@@H](CCCNC(=N)N)C(=O)N[C@@H](Cc1c[nH]c2ccccc12)C(=O)O,Melanocortin receptor 3,reporter gene,agonist,,22.4
CCCCOc1nc(N)c2[nH]c(=O)n(CCN3CCNCC3)c2n1,TLR7,reporter gene,agonist,,10
CCCC[C@H](NC(=O)[C@@H](NC(=O)[C@@H](N)Cc1ccc(O)cc1)C(C)C)C(=O)NCC(=O)N[C@@H](Cc1c[nH]cn1)C(=O)N[C@@H](Cc1ccccc1)C(=O)N[C@@H](CCCN=C(N)N)C(=O)N[C@@H](Cc1c[nH]c2ccccc12)C(=O)N[C@@H](CC(=O)O)C(=O)N[C@@H](CCCN=C(N)N)C(=O)N[C@@H](Cc1ccccc1)C(=O)NCC(=O)O,Melanocortin receptor 3,reporter gene,agonist,,0.068
CCCCOc1nc(N)c2[nH]c(=O)n(C3CNC3)c2n1,TLR7,reporter gene,agonist,,286
CCCC[C@H](NC(=O)[C@@H](NC(=O)[C@@H](N)Cc1ccc(O)cc1)C(C)C)C(=O)NCC(=O)N[C@@H](Cc1c[nH]cn1)C(=O)N[C@@H](Cc1ccccc1)C(=O)N[C@@H](CCCNC(=N)N)C(=O)N[C@H](Cc1c[nH]c2ccccc12)C(=O)N[C@@H](CC(=O)O)C(=O)N[C@@H](CCCNC(=N)N)C(=O)N[C@@H](Cc1ccccc1)C(=O)NCC(=O)O,Melanocortin receptor 3,reporter gene,agonist,,0.04
CC(=O)c1cc([N+](=O)[O-])c(Sc2cccc(Cl)c2Cl)s1,"Collagenase 3 (MMP13, Homo sapiens, UniProt P45452)",enzyme activity,inhibitor,,> 50
